Bioassay records: PubChem BioAssay, several laboratories
Apaf1 inhib – blocks human Apaf-1 apoptosome activity; reconstituted apoptosome caspase-3 activity, DEVD-Rh110 fluorescence; inhibition, % at 20 µM; AID 489030; O14727; hit rate 0.71% among 330,000; active = inhibition of at least 40% at 20 µM;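 note: plate controls were DMSO wells for no effect and DEVD-CHO caspase inhibitor wells for full effect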
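Material: biochemical Apaf-1 apoptosome reconstitution. Medium: Hepes buffer, pH 7.5. Also added: cytochrome c activation, bis-DEVD rhodamine 110 substrate. Timing: 30 min compound preincubation, 50 min activation, room temperature. Measured by: rhodamine 110 fluorescence at Ex 480/Em 540 nm.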
UCH37 inh – inhibitors of human deubiquitinating enzyme UCH37; inhibition, % (concentration not given with the values); hit rate 0.33% among 330,000; AID 588478; purified proteasome/UCH37, Ub-AMC cleavage fluorescence; Q9Y5K5;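 active = mean inhibition over replicate wells above about 20%, limit read from the data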;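 note: 0% = compound-free wells with enzyme and 100% = wells lacking proteasome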
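Material: Human UCH37 enzyme supplied as purified proteasome complex | Schedule: 30 min compound-proteasome preincubation then 25 min substrate reaction, room temperature | Detection: AMC fluorescence from Ub-AMC cleavage, excitation 355 nm, emission 460 nm | Benchmarks: Wells without proteasome as full block, compound-free enzyme plus substrate as uninhibited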
MEKK3 PB1 HTS – MEKK3-MEK5 PB1 interaction, increase or decrease; bead-based flow cytometry, Alexa488-MEK5 binding to MEKK3; actives lie on both sides; 0 = blocked by unlabeled MEK5, 100 = vehicle; hit rate 1.4% among 290,000; AID 1529; binding response (% of control), % at 10 µM;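 active = binding response more than 3 SD above or below the average of its plate-row segment, actives on both sides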;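 note: Alexa488 bead fluorescence after subtracting the streptavidin-only scavenger bead signal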
UBC13 polyUb – human UBC13 polyubiquitination inhibition; UBC13 polyubiquitin chain formation, TR-FRET; inhibition, % at 20 µM; hit rate 0.47% among 330,000; AID 485273; in the data active = inhibition above about 45%, passing the limit was not always enough
MEKK2 WT-MEK5 – raises or lowers MEK5 binding to wildtype human MEKK2 PB1 domain. Q9Y2U5. bead flow cytometry, Alexa488-MEK5 binding to MEKK2 WT; actives lie on both sides. binding response (% of control), % at 10 µM. hit rate 1.1% among 290,000. AID 1531; in the data active = binding response below about 67% or above about 130%
MEKK2mut PB1 HTS – signal of MEK5 binding to mutant human MEKK2 PB1 domain; bead flow cytometry, Alexa488-MEK5 binding to MEKK2 mutant; percent response, % at 10 µM; hit rate 0.35% among 290,000; AID 1530; in the data active = percent response above about 24%, passing the limit was not always enough
MEKK2wt confirm – raises or lowers MEK5 binding to wildtype human MEKK2, retest; hit rate 2.4% among 5,900; AID 1892; shares compounds with MEKK3 PB1 HTS; binding response (% of control), % at 10 µM; bead flow cytometry, Alexa488-MEK5 binding to MEKK2 WT; actives lie on both sides; in the data active = binding response below about 16% or above about 210%; inactive = in between
MEKK2mut-MEK5 – signal of MEK5 binding to mutant human MEKK2, retest; shares compounds with MEKK3 PB1 HTS; bead flow cytometry, Alexa488-MEK5 binding to MEKK2 mutant; percent response, % at 10 µM; hit rate 2% among 5,900; in the data active = percent response mostly above about 71%, no sharp cut-off; inactive = mostly below about 38%;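 note: higher means compound restores mutant binding toward wildtype level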
MEKK3 confirm – confirmation of inhibitors of MEK5 binding to human MEKK3 | hit rate 1.8% among 5,900 | binding response (% of control), % at 10 µM | bead flow cytometry, Alexa488-MEK5 binding to MEKK3; active compounds read low | AID 1894 | shares compounds with MEKK3 PB1 HTS;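 active = binding response below 72% of control, or above a set upper limit, though filed actives all read lower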;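 note: 100% = DMSO only wells and 0% = binding blocked by excess unlabeled MEK5; lower values mean stronger disruption of MEK5 binding to MEKK3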
Starred values were filed as active, the others as inactive; / = no result given; [ ] = remark or other dose. Most compounds without a hit are left out; they make up all but 3% or so of the library.

SMILES	Apaf1 inhib	UCH37 inh	MEKK3 PB1 HTS	UBC13 polyUb	MEKK2 WT-MEK5	MEKK2mut PB1 HTS	MEKK2wt confirm	MEKK2mut-MEK5	MEKK3 confirm
N#CC(C#N)=C1C=CC=CN1/C(=C\c1ccco1)C(=O)c1ccccc1	/	-12	97	/	96	-1	/	/	/
COCCSc1nnc(NS(=O)(=O)c2ccc(F)cc2)s1	-16	2	136*	-3	119	0	105	19	106
NS(=O)(=O)c1cccc(NC(=O)c2cccc(-c3ccc(O)cc3)c2)c1	4	-2	98	0	95	-4	/	/	/
CC(C)CC(=O)NC(=S)Nc1ccc(N2CCCC2)c(Cl)c1	0	1	62	3	67	-19	/	/	/
COc1ccc(-c2csc(NC(=O)c3cccc(S(=O)(=O)N4CCN(C)CC4)c3)n2)cc1	21	-11	72*[inhibitor]	2	102	-8	125	43	106
O=C(c1ccc(Cl)cc1)c1ccc(CN2C(=O)c3ccccc3C2=O)o1	12	2	2.0*[inhibitor]	12	2.0*[inhibitor]	-16	103	4	106
C/C(=N\NC(=O)c1cccc(F)c1)c1ccc(NC(=O)Cc2ccccc2)cc1	-5	/	103	-6	103	3	/	/	/
COCCN1C(=O)/C(=C/c2ccc(N3CCCC3)cc2)SC1=S	-18	6	87	-120	59*[inhibitor]	-22	50	-32	88
COc1ccc(CNC(=O)CCNS(=O)(=O)c2cccc3nsnc23)cc1	0	1	109	6	97	-1	/	/	/
Cc1ccc(O)c(N=Nc2ccc(S(=O)(=O)N3CCCC3)cc2)c1	-8	4	132*	-13	120	27	102	1	101
O=C(c1ccc(F)cc1)c1ccc(CN2C(=O)c3ccccc3C2=O)o1	-6	1	102	5	96	-1	/	/	/
O=C(O)c1cccc(NC(=S)N/N=C/c2ccccn2)c1	-7	/	159*	-11	128	6	107	2	104
COc1cc(OC)cc(OCC(O)Cn2ccnc2C)c1 (centres undefined)	0	-1	2.0*[inhibitor]	4	2.0*[inhibitor]	-21	95	-6	102
CCCCCOc1ccc2oc(=O)c3c(c2c1)CCCN3C(=O)CN1CCCC(C(=O)OCC)C1 (centres undefined)	38	-1	2.0*[inhibitor]	5	2.0*[inhibitor]	-14	96	-2	102
O=C(O)c1ccccc1C(=O)NCCc1c(C(=O)O)[nH]c2ccc(F)cc12	-3	3	99	-4	96	3	/	/	/
NS(=O)(=O)c1ccc(CCNCc2ccccc2OCc2ccc(Cl)cc2)cc1	19	6	106	25	145*	8	129	16	108
O=C(CSc1nnc(-c2n[nH]c3ccccc23)n1-c1ccccc1)Nc1cccc(Cl)c1	1	1	99	-17	98	0	/	/	/
O=c1[nH]cnc2c1sc(=S)n2-c1ccccc1	4	7	99	-21	95	0	/	/	/
Cc1ccc(OCCn2cc(C=O)c3ccccc32)cc1	12	6	105	8	108	4	/	/	/
Cc1ccc2cc(C(c3nnnn3C3CCCC3)N3CCN(c4ccc(F)cc4)CC3)c(=O)[nH]c2c1 (centres undefined)	30	3	102	-9	97	1	/	/	/
COc1cc(/C=C2\C(=O)NN(c3ccccc3)C2=O)ccc1OCC(N)=O	3	7	134*	-18	122	2	102	3	102
c1ccc(-c2nnc(OCc3cccnc3)c3ccccc23)cc1	16	1	106	-4	103	3	/	/	/
CN1CCN(C2CCN(c3ccc(Nc4nnc(Cl)c(Nc5ccccc5S(C)(=O)=O)n4)c(OC(CF)CF)c3)CC2)CC1	11	1	/	20	/	/	/	/	/
CC(Cc1cccnc1)NC(=O)c1cc(COc2ccc(F)cc2F)on1 (centres undefined)	4	3	101	-6	102	1	/	/	/
CCN(CC)c1ccc(C=Nc2cc(C)ccc2C)c(O)c1	13	6	89	-15	75	-3	/	/	/
SMILES	Apaf1 inhib	UCH37 inh	MEKK3 PB1 HTS	UBC13 polyUb	MEKK2 WT-MEK5	MEKK2mut PB1 HTS	MEKK2wt confirm	MEKK2mut-MEK5	MEKK3 confirm
COc1ccc(C(=O)c2cn[nH]c2-c2cc(C)ccc2O)cc1	4	1	104	1	109	4	/	/	/
COCc1[nH]nc2c1C1(C(=O)N(C)c3ccccc31)C(C#N)=C(N)O2 (centres undefined)	0	1	79*[inhibitor]	3	79	-5	106	4	103
O=C(/C(=N\Nc1ccc(Br)cc1)Sc1nnnn1-c1ccccc1)c1ccccc1	15	/	130*	-15	104	-1	107	-2	104
CC(C)(C)CC(=O)Nc1nn[nH]n1	-5	2	87	-10	91	-3	/	/	/
CCOC(=O)Cc1csc(NC(=O)c2ccc(OC)c(OC)c2)n1	0	1	1.0*[inhibitor]	3	0.0*[inhibitor]	-42	96	1	99
COc1ccc(NC(=O)C(c2cc3c(cc2[N+](=O)[O-])OCO3)N2CCN(C=O)CC2)cc1 (centres undefined)	3	-1	2.0*[inhibitor]	-2	3.0*[inhibitor]	-12	101	6	104
O=C(NN=C1c2ccccc2-c2ccccc21)c1ccccc1Br	14	1	4.0*[inhibitor]	0	8.0*[inhibitor]	-24	99	1	102
COc1ccc(N2CCn3c2nc2c3c(=O)n(CCc3ccccc3)c(=O)n2C)c(OC)c1	/	5	109	/	99	1	/	/	/
